These results are taken from ChEMBL document CHEMBL4765405, “Design, synthesis and biological activities of novel pleuromutilin derivatives with a substituted triazole moiety as potent antibacterial agents” (Eur J Med Chem, 2020).

The test system of data set [1] is Staphylococcus aureus. Description: Bactericidal activity against Staphylococcus aureus AD3 preincubated 16 to 20 hrs followed by subculturing and measured after over night. It counts as functional. Summed up:
(§1)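 MBC by CLSI broth microdilution on the same strain panel: S. aureus ATCC 43300, ATCC 29213, clinical isolates AD3 and 144, E. coli ATCC 25922; ATCC 43300 served as QC strain.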

The test system of data set [2] is Staphylococcus aureus. Description: Bactericidal activity against methicillin-resistant Staphylococcus aureus ATCC 43300 assessed as reduction in bacterial growth at > 4 time of MIC concentration preincubated up to 24 hrs followed by subculturing and measured after 20 hrs by time-kill assay. Format: functional. Set-up: scale not given: the % may be the effect or the level left. Particulars: time hrs <=44.

In data set [3] the test system is Staphylococcus aureus. Kind of data set: Antibacterial activity against methicillin-resistant Staphylococcus aureus ATCC 43300 after 24 hrs by CLSI based broth micro dilution method. Format: functional. Summed up:
(§2)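 Broth microdilution run per CLSI. MRSA ATCC 43300 served as the QC strain, with the CLSI QC range as reference. S. aureus AD3 and 144 are clinical isolates from Guangdong Province. Pleuromutilin and tiamulin were run as reference drugs.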

For data set [4], the system named is Staphylococcus aureus. Kind of data set: Bactericidal activity against Staphylococcus aureus 144 preincubated 16 to 20 hrs followed by subculturing and measured after over night. Format: functional. The procedure, abridged: as §1
In data set [5] the test system is Staphylococcus aureus. Description: Bactericidal activity against Staphylococcus aureus ATCC 29213 preincubated 16 to 20 hrs followed by subculturing and measured after over night. It counts as functional. Summed up:
as §1

The subject of data set [6] is Staphylococcus aureus. Kind of data set: Bactericidal activity against methicillin-resistant Staphylococcus aureus ATCC 43300 assessed as reduction in bacterial growth at MIC concentration preincubated up to 24 hrs followed by subculturing and measured after 20 hrs by time-kill assay. It counts as functional, organism-based. Particulars: time hrs <=44.
For a further data set, the target named is Cytochrome P450 3A4 (Homo sapiens, UniProt P08684). Kind of data set: Inhibition of CYP3A4 in human liver microsomes using testosterone as substrate preincubated for 5 mins followed by NADPH addition and measured after 5 mins by LC-MS/MS analysis. Format: ADME. (Liver microsomes are vesicles of endoplasmic reticulum, rich in cytochrome P450 enzymes.)
Cytochrome P450 3A4, sequence (P08684 whole entry): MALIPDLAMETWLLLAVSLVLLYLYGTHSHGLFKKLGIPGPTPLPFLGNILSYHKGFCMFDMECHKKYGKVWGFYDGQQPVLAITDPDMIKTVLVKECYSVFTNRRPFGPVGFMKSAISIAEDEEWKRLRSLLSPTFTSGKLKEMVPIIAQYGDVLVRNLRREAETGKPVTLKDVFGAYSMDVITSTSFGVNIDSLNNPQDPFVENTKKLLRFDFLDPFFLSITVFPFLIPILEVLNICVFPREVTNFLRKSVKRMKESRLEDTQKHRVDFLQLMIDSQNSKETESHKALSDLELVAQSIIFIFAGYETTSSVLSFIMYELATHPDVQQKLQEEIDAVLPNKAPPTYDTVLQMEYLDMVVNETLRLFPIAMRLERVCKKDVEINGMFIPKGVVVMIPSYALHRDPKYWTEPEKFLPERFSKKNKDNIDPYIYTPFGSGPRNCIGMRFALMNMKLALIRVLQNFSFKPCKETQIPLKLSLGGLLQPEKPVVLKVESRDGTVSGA
For data set [7], the system named is Staphylococcus aureus. Description: Antibacterial activity against methicillin-resistant Staphylococcus aureus ATCC 43300 infected in ICR/Swiss mouse model of neutropenic thigh infection assessed as reduction in bacterial load at 20 mg/kg, iv and measured after 24 hrs. Format: functional. The procedure, abridged: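 Mice made neutropenic by intraperitoneal cyclophosphamide; the negative control group received 0.9% saline intraperitoneally. Thigh muscle was inoculated with about 10^7 CFU/mL MRSA. Dose 20 mg/kg, with tiamulin as comparator and an untreated control. Read-out was thigh bacterial load (log10 CFU/g), n = 6/group.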

The test system of data set [8] is Staphylococcus aureus. Kind of data set: Antibacterial activity against Staphylococcus aureus AD3 after 24 hrs by CLSI based broth micro dilution method. It counts as functional. Summed up:
(§3)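 CLSI broth microdilution MIC against S. aureus ATCC 43300 (MRSA), ATCC 29213, clinical isolates AD3 and 144 (Guangdong Province), and E. coli ATCC 25922; ATCC 43300 served as QC strain, with the CLSI quality control range as reference.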

Data set [9] concerns Escherichia coli. Kind of data set: Bactericidal activity against Escherichia coli ATCC 25922 preincubated 16 to 20 hrs followed by subculturing and measured after over night. Format: functional. The procedure, abridged:
as §1

In data set [10] the test system is Staphylococcus aureus. Description: Antibacterial activity against methicillin-resistant Staphylococcus aureus ATCC 43300 infected in ICR/Swiss mouse systemic infection model assessed as survival rate at 30 mg/kg, ip after 7 days relative to control. It counts as functional. The note with it: ATCC 43300, ip, 168 h, time 7 day. Summed up:
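MRSA systemic infection model in mice. Dose 30 mg/kg with tiamulin as comparator and an untreated infected control. Survival was recorded after 7 days of administration.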

Data set [11] has as its system Staphylococcus aureus. Description: Antibacterial activity against methicillin-resistant Staphylococcus aureus ATCC 43300 assessed as post antibacterial effect at 4 time of MIC concentration preincubated for 2 hrs followed by compound washout further incubated with fresh medium and measured for 6 hrs. It counts as functional.
The nature of data set [12]: Ratio of MBC for bactericidal activity against methicillin-resistant Staphylococcus aureus ATCC 43300 to MIC for antibacterial activity against methicillin-resistant Staphylococcus aureus ATCC 4330. Format: functional.
For data set [13], the system named is Staphylococcus aureus. Kind of data set: Antibacterial activity against Staphylococcus aureus 144 after 24 hrs by CLSI based broth micro dilution method. It counts as functional. The procedure, abridged: as §2
Data set [14] concerns Staphylococcus aureus. Kind of data set: Antibacterial activity against Staphylococcus aureus ATCC 29213 after 24 hrs by CLSI based broth micro dilution method. Format: functional. The procedure, abridged: as §2
Data set [15] has as its system Staphylococcus aureus. Description: Bactericidal activity against methicillin-resistant Staphylococcus aureus ATCC 43300 preincubated 16 to 20 hrs followed by subculturing and measured after over night. Format: functional. Summed up: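 MBC determined by the CLSI broth microdilution method against MRSA ATCC 43300, with ATCC 43300 also serving as the QC strain. Pleuromutilin and tiamulin were reference drugs.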

The subject of data set [16] is Staphylococcus aureus. Description: Antibacterial activity against methicillin-resistant Staphylococcus aureus ATCC 43300 assessed as post antibacterial effect at 2 time of MIC concentration preincubated for 2 hrs followed by compound washout further incubated with fresh medium and measured for 6 hrs. Format: functional.
The test system of data set [17] is Escherichia coli. Kind of data set: Antibacterial activity against Escherichia coli ATCC 25922 after 24 hrs by CLSI based broth micro dilution method. Format: functional. Summed up: as §3
The subject of a further data set is RAW264.7. Description: Cytotoxicity against mouse RAW264.7 cells assessed as reduction in cell viability at 8 ug/ml after 16 hrs by MTT assay. Format: cell-based. Particulars: raw264.7, 16 h, dose 8 µg/ml. The procedure, abridged: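 RAW 264.7 macrophage viability read by MTT assay after exposure at 8 μg/mL.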
For orientation: Tetrazolium dyes change colour on reduction, which living cells bring about.

Data set [18] in a line: Inhibition of CYP450 (unknown origin). Format: ADME, Homo sapiens.

Converted amounts (≈) assume the structure as drawn. The source made the active and inactive calls.

A word on the MBC: it is the lowest tested concentration that kills the bacteria rather than only halting them. The MIC is the smallest concentration in the dilution series that meets the test's criterion for growth inhibition. Usually IC50 stands for the concentration that inhibits the measured activity by half.

Regarding `C=C[C@]1(C)C[C@@H](OC(=O)CSc2ccccc2NC(=O)Cn2cc(CN(C)C)nn2)[C@]2(C)[C@H](C)CC[C@]3(CCC(=O)[C@H]32)[C@@H](C)[C@@H]1O`, the MBC with Staphylococcus aureus [1] was 0.5 µg/mL (≈ 0.767 µM); in the data set with Staphylococcus aureus [4] it was 0.5 µg/mL (≈ 0.767 µM); with Staphylococcus aureus [5], 0.25 µg/mL (≈ 0.384 µM); against Escherichia coli [9], over 32 µg/mL; in the data set on Staphylococcus aureus [15], 0.5 µg/mL (≈ 0.767 µM). The Activity in the data set on Staphylococcus aureus [2] was 99.9%; with Staphylococcus aureus [7], 1.71 log10CFU/g; in the data set on RAW264.7, “Non-Toxic”. The MIC with Staphylococcus aureus [3] is 0.25 µg/mL (≈ 0.384 µM); against Staphylococcus aureus [8], 0.25 µg/mL (≈ 0.384 µM); against Staphylococcus aureus [13], 0.5 µg/mL (≈ 0.767 µM); in the data set with Staphylococcus aureus [14] it was 0.25 µg/mL (≈ 0.384 µM); with Escherichia coli [17] it was over 32 µg/mL. For the same compound, in the data set on Staphylococcus aureus [6], the result was Active. Further, it took 6.15 µM to reach half-maximal inhibition at Cytochrome P450 3A4 (IC50). For the same compound, in the data set on Staphylococcus aureus [10], the survival at 30 mg/kg is 50%. Moreover, the PAE in the data set with Staphylococcus aureus [11] was found to be 2.74 h; in the data set with Staphylococcus aureus [16] it was 2.03 h. For the same compound, in data set [12], the Ratio is on record as 1.

In [18], `CC[C@]1(C)C[C@@H](OC(=O)CSc2nnc(N)[nH]2)[C@]2(C)[C@H](C)CC[C@]3(CCC(=O)[C@H]32)[C@@H](C)[C@@H]1O` [AZAMULIN] displayed an IC50 of 0.12 µM.

For the compound `C=C[C@]1(C)C[C@@H](OC(=O)CSc2ccccc2NC(=O)Cn2cc(CN(CC)CC)nn2)[C@]2(C)[C@H](C)CC[C@]3(CCC(=O)[C@H]32)[C@@H](C)[C@@H]1O`, the MBC is 1 µg/mL (≈ 1.47 µM) in the data set with Staphylococcus aureus [1]; 0.5 µg/mL (≈ 0.735 µM) in the data set on Staphylococcus aureus [4]; 0.25 µg/mL (≈ 0.368 µM) in the data set on Staphylococcus aureus [5]; over 32 µg/mL in the data set on Escherichia coli [9]; 0.5 µg/mL (≈ 0.735 µM) in the data set with Staphylococcus aureus [15]. The Activity in the data set with Staphylococcus aureus [2] is recorded as 99.9%. Further, the MIC was 0.25 µg/mL (≈ 0.368 µM) against Staphylococcus aureus [3]; 0.5 µg/mL (≈ 0.735 µM) against Staphylococcus aureus [8]; 0.5 µg/mL (≈ 0.735 µM) in the data set on Staphylococcus aureus [13]; 0.25 µg/mL (≈ 0.368 µM) against Staphylococcus aureus [14]; over 32 µg/mL in the data set on Escherichia coli [17]. In addition, the outcome in the data set with Staphylococcus aureus [6] was Active. Moreover, the PAE came out at 1.84 h in the data set with Staphylococcus aureus [11] and 1.81 h with Staphylococcus aureus [16]. For the same compound, the Ratio in data set [12] was 1.

As to `C=C[C@]1(C)C[C@@H](OC(=O)CSCCN(CC)CC)[C@]2(C)[C@H](C)CC[C@]3(CCC(=O)[C@H]32)[C@@H](C)[C@@H]1O` [TIAMULIN], the MBC with Staphylococcus aureus [1] was 2 µg/mL (≈ 4.05 µM); against Staphylococcus aureus [4], 2 µg/mL (≈ 4.05 µM); against Staphylococcus aureus [5] it was 1 µg/mL (≈ 2.03 µM); against Staphylococcus aureus [15], 1 µg/mL (≈ 2.03 µM). The MIC in the data set with Staphylococcus aureus [3] came out at 0.5 µg/mL (≈ 1.01 µM); against Staphylococcus aureus [8], 1 µg/mL (≈ 2.03 µM); with Staphylococcus aureus [13], 1 µg/mL (≈ 2.03 µM); against Staphylococcus aureus [14], 0.5 µg/mL (≈ 1.01 µM). The Activity with Staphylococcus aureus [7] worked out at 0.77 log10CFU/g. In addition, the survival at 30 mg/kg with Staphylococcus aureus [10] was determined as 20%. For the same compound, the PAE turned out to be 2.04 h with Staphylococcus aureus [11] and 1.65 h with Staphylococcus aureus [16].
